Compound activity (PubChem BioAssay)
Many of the other results were omitted from the sample, so hits are more common in it than they were.
bCat KO growth – beta-catenin-lacking colon tumor cell growth suppression. HCT116 beta-catenin knockout viability, CellTiter-Glo, 60 h; active compounds read low. viability, % at 10 µM. actives 1.5% (n = 140,000);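 active = viability at or under a set limit, the compound median less 4 SD, cut at about 6% in these data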;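 also: 0% = Hyamine 1622 control at 20 µM and 100% = untreated cell control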
HUVEC prolif 384 – blocks proliferation of human endothelial cells; HUVEC proliferation, CellTiter-Glo luminescence, 72 h; active compounds read low; viability, % at 10 µM (by protocol); actives 1.1% (n = 86,000); AID 648;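 active = viability at or below 30%; inactive = viability above 30%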;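 also: 100% = median luminescence of DMSO-only cell control wells on each plate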
PTEN del growth – growth suppressors of cells with PTEN tumor suppressor deletion; HCT116 PTEN-null viability, CellTiter-Glo, 60 h; active compounds read low; viability, % at 10 µM; actives 1.2% (n = 140,000);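 active = viability at or below a set limit, 4 SD under the median of all tested compounds, cut at about 3.7% in these data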;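 also: PTEN knockout HCT116 line with beta catenin targeted HCT116 as companion control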
Lung fibro prol – blocks proliferation of human lung fibroblasts; LL 47 human lung fibroblast viability, ATP luminescence; active compounds read low; actives 1.1% (n = 85,000); viability, % at 10 µM;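 active = viability at or below 50% in the single dose screen; inactive = viability above 50%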;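 also: compound exposure lasted 72 h before the ATP readout; 100% = median luminescence of untreated cell-only wells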
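Material: Human LL 47 lung fibroblast cells | Input: 1,150 cells/well | Buffer or medium: IMEM plus 15% FBS | Compound dosing: 0.1% DMSO in all compound wells | Times: Overnight cell rest, 72 h compound treatment at 37 °C | Signal: CellTiter-Glo luminescence measuring cellular ATP | Measure: % viability versus median cells-only luminescence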
H69AR growth 86K – growth inhibitors of human H69AR lung tumor cells. H69AR lung tumor viability, ATP luminescence, 72 h; active compounds read low. viability, % at 10 µM. actives 6% (n = 85,000);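 active = viability at or below 40%; inactive = viability above 40%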;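 also: multidrug resistant small cell line overexpressing MRP-1 efflux transporter; 100% = mean luminescence of untreated control wells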
Active calls of the source: *; nt = no result given.

SMILES | bCat KO growth | HUVEC prolif 384 | PTEN del growth | Lung fibro prol | H69AR growth 86K
CCCn1ncc(OC)c(Cl)c1=O | 92 | nt | 108 | nt | nt
COc1cccc(C2=CC(c3ccccc3)n3nnnc3N2)c1 (stereo unspecified) | 7 | nt | 6 | nt | nt
COc1ccc(N(CC(=O)NCCSC2CCCCC2)S(C)(=O)=O)c(OC)c1 | 97 | 94 | 94 | 95 | 102
O=C(O/N=C\c1ccc(N2CCCCC2)c([N+](=O)[O-])c1)c1ccc(Cl)cc1Cl | 95 | nt | 91 | nt | nt
Cc1nc2ccccc2nc(C)c1=NO | 82 | 95 | 99 | 93 | 27*
Cc1c(C#N)c(N=CN(C)C)c(C(=O)c2ccccc2)n1-c1ccc(Br)cc1 | 60 | 88 | 63 | 82 | 20*
O=C1CCN(N=Nc2cccc(Cl)c2)N1 | 83 | 82 | 85 | 101 | 31*
O=C(Cn1cnc([N+](=O)[O-])c1)Nc1cc(Oc2ccc(Cl)cc2Cl)cc([N+](=O)[O-])c1 | 8 | 42 | 5 | 93 | 9.9*
Cc1ccc(C)c(OCC(=O)Nc2nonc2NC(=O)COc2cc(C)ccc2C)c1 | 84 | 56 | 76 | 96 | 19*
COc1cc(OC)c(OC)cc1/C=N/Nc1ncnc2c1[nH]c1ccccc12 | 4.2* | nt | 5 | nt | nt
CCc1ccc(NC(=O)Cn2c(=O)n(CCCC(=O)NCc3ccco3)c(=O)c3ccccc32)cc1 | 99 | 41 | 92 | 82 | 30*
CC(C)COc1ccc(CSCCNC(=S)Nc2ccccc2)cc1 | 36 | nt | 40 | nt | nt
COc1cccc(C2CC3(CC(C)(C)NC(=S)N3)Oc3cc(O)ccc32)c1 (stereo unspecified) | 77 | nt | 70 | nt | nt
Cc1ccnc(NC(=S)NC(=O)/C=C/c2ccco2)c1 | 19 | 64 | 24 | 72 | 26*
O=C(Nc1ccccc1)C(=O)Nc1ccccn1 | 85 | nt | 80 | nt | nt
CC(C)(C)NS(=O)(=O)c1ccc2nc(NC(=O)Cc3cccs3)sc2c1 | 65 | 48 | 55 | 65 | 28*
CCCOc1ccc(NC(=O)CC2C(=O)N(Cc3ccccc3)C(=S)N2Cc2cccs2)cc1 (stereo unspecified) | 55 | nt | 43 | nt | nt
COc1ccccc1-c1cc(C(F)(F)F)nc(S(C)(=O)=O)n1 | 2.6* | nt | 38 | nt | nt
CCCC(=O)OCCNc1cc(Sc2nccn2C)c2nonc2c1[N+](=O)[O-] | 1.9* | nt | 1.7* | nt | nt
[O-][n+]1onc2c1CCc1c-2nn(-c2ccccc2Cl)[n+]1[O-] | 2.5* | 63 | 2.0* | 56 | nt
COc1ccccc1NCC(O)Cn1c2ccccc2c2ccccc21 (stereo unspecified) | 24 | 61 | 11 | 86 | 17*
COc1cccc(/C=N/Nc2nc3ccccc3n3cnnc23)c1O | 5.8* | nt | 6 | nt | nt
COc1ccc(C2=NN(CC(=O)NCc3ccco3)C(=O)CC2)cc1 | 92 | nt | 87 | nt | nt
O=c1[nH]c(/C=C/c2ccccc2OC(F)F)nc2c1cnn2-c1ccccc1 | 40 | nt | 29 | nt | nt
CCOC(=O)N/N=C\c1ccc([N+](=O)[O-])o1 | 20 | 103 | 26 | 94 | 79
SMILES | bCat KO growth | HUVEC prolif 384 | PTEN del growth | Lung fibro prol | H69AR growth 86K
CCOC(=O)c1c(C)[nH]c(C(=O)COC(=O)C2(C)CC2(Cl)Cl)c1C (stereo unspecified) | 82 | 86 | 75 | 107 | 79
CCc1c(C)sc(NC(=O)c2ccccc2[N+](=O)[O-])c1C(N)=O | 105 | nt | 99 | nt | nt
COc1ccccc1/C=C1\CCCC2=C1Nc1nnnn1C2c1ccccc1OC (stereo unspecified) | 4.0* | nt | 1.7* | nt | nt
COc1ccc(O)c(C2=Nc3ccccc3N=C(c3cccs3)C2)c1 | 73 | nt | 65 | nt | nt
Cc1ccc(C2CC2C(=O)NNC(=S)Nc2cccc(C)c2)cc1 (stereo unspecified) | 89 | 86 | 95 | 92 | 62
CCN1CCN(c2ccc(NC(=O)c3ccc4c(c3)[nH]c(=O)n4Cc3ccc(OC)cc3)cc2)CC1 | 28 | nt | 14 | nt | nt
O=C1C=C(c2ccccc2)C(=O)N1Nc1ccccc1 | 100 | 73 | 102 | 67 | 1.3*
N=c1n(Cc2ccccc2)c2ccccc2n1Cc1ccccc1 | 27 | nt | 38 | nt | nt
COCCn1c(-c2ccc(OC(F)(F)C(F)C(F)(F)F)cc2)nc2c1c(=O)[nH]c(=O)n2CC(C)C (stereo unspecified) | 65 | 105 | 58 | 94 | 39*
Cc1ccc(-c2nnc3ccc(SCC(=O)N4CCc5ccccc54)nn23)cc1 | 89 | 45 | 94 | 85 | 32*
CCN(CC)c1ccc(NC(=O)CC2Oc3ccccc3NC2=O)c(C)c1 (stereo unspecified) | 71 | 78 | 65 | 87 | 25*
C=CCSC(=S)NC1CCS(=O)(=O)C1 (stereo unspecified) | 92 | nt | 100 | nt | nt
Cc1ccc(-n2ncc3c(NNC(=O)Cc4ccccc4)ncnc32)cc1 | 78 | nt | 80 | nt | nt
CC(=O)N(C)c1ccc(NC(=O)c2ccc([N+](=O)[O-])cc2Cl)cc1 | 83 | nt | 88 | nt | nt
O=C(c1ccccc1)c1c[nH]cc1-c1ccccc1 | 97 | 94 | 87 | 96 | 92
CCn1c2ccccc2c2cc(NC(=O)CSc3nnc(-c4ccc(OC)cc4)n3N)ccc21 | 35 | 48 | 30 | 56 | 27*
O=S(=O)(NCCc1csc(-c2cccnc2)n1)c1ccc(Cl)s1 | 57 | 90 | 73 | 90 | 82
CCc1nc(SCC(=O)Nc2cc(C)on2)c2c(C)c(C)sc2n1 | 105 | 88 | 96 | 87 | 90
CCOC(=O)c1[nH]c2ccc(OC)cc2c1NC(=O)C(C)N1CCC2(CC1)OCCO2 (stereo unspecified) | 93 | 90 | 88 | 96 | 80
Cc1cccc(NC(=O)c2c(O)c3cccc4c3n(c2=O)CCC4)n1 | 92 | 103 | 98 | 100 | 85
O=c1c(-c2cc3ccccc3o2)[n+]([O-])c2ccccc2n1OCc1ccccn1 | 98 | 66 | 94 | 94 | 36*
CC1(C)CC(=O)C([N+](=O)[O-])=C(NCCCC(=O)O)C1 | 91 | nt | 94 | nt | nt
CCn1c2ccccc2c2cc(NC(=O)CSc3nnnn3-c3ccccc3)ccc21 | 94 | 73 | 91 | 79 | 20*
Cc1cc(C2(c3ccc(O)c(C)c3)C(=O)Nc3ccccc32)ccc1O | 1.1* | nt | 1.5* | nt | nt
Cc1ccc(S(=O)(=O)N(Cc2cc3cccc(C)c3[nH]c2=O)c2ccccc2)cc1 | 86 | nt | 86 | nt | nt
CCc1c(C)nc2ncnn2c1NCCc1ccc(OC)cc1 | 15 | 80 | 15 | 68 | 13*
Cn1nc(-c2ccc(Cl)cc2)c2cc(C(=O)NCCCN3CCOCC3)sc21 | 15 | 2.9* | 27 | 39* | 43
O=C(COC(=O)CNC(=O)c1ccccc1)Nc1cccc(Br)c1 | 103 | nt | 94 | nt | nt
O=C(NC1CC1)c1cccc(Nc2ccc(-c3ccc4c(c3)OCCO4)nn2)c1 | 56 | 73 | 51 | 83 | 32*
